Legend:
Assay type in all cases: functional
Conditions in all cases: Homo sapiens
KM12 = assay: The concentration of compound required for 50% cell growth inhibition which was expressed in logarithmic form was measured on KM12 cell lines of colon cancer
How it was run: (§1)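 NCI 60-cell-line screen, sulforhodamine B assay. Cells grown in RPMI 1640 with 5% fetal bovine serum and 2 mM L-glutamine, seeded at 5000 to 40 000 cells/well, and incubated 24 h before drug. Drug exposure lasted 48 h. Cells were then TCA-fixed, stained with 0.4% (w/v) SRB in 1% acetic acid, and the stain solubilized in 10 mM Tris base for absorbance reading. GI50 taken from dose-response curves.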

K562 = assay: The concentration of compound required for 50% cell growth inhibition which was expressed in logarithmic form was measured on K-562 cell lines of Leukemia; how it was run: as §1
HCT-116 = assay: The concentration of compound required for 50% cell growth inhibition which was expressed in logarithmic form was measured on […] cell lines of colon cancer; how it was run: as §1
SK-MEL-5 = assay: The concentration of compound required for 50% cell growth inhibition which was expressed in logarithmic form was measured on SK-MEL-5 cell lines of Melanoma; how it was run: as §1
HL-60 = assay: The concentration of compound required for 50% cell growth inhibition which was expressed in logarithmic form was measured on HL-60(TB) cell lines of Leukemia
How it was run: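 NCI 60-line screen, sulforhodamine B read-out. Lines grown in RPMI 1640 with 5% fetal bovine serum and 2 mM L-glutamine, seeded at 5000–40 000 cells/well and left 24 h before drug. Drug exposure 48 h, then TCA fixation, 0.4% (w/v) SRB staining in 1% acetic acid, solubilization in 10 mM unbuffered Tris base and absorbance reading. GI50 reported as log value.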

HT-29 = assay: The concentration of compound required for 50% cell growth inhibition which was expressed in logarithmic form was measured on HT-29 cell lines of colon cancer; how it was run: as §1
MOLT-4 = assay: The concentration of compound required for 50% cell growth inhibition which was expressed in logarithmic form was measured on MOLT-4 cell lines of Leukemia; how it was run: as §1
COLO 205 = assay: The concentration of compound required for 50% cell growth inhibition which was expressed in logarithmic form was measured on COLO 205 cell lines of colon cancer; how it was run: as §1
Malme-3M = assay: The concentration of compound required for 50% cell growth inhibition which was expressed in logarithmic form was measured on MALME-3M cell lines of Melanoma; how it was run: as §1
SK-MEL-2 = assay: The concentration of compound required for 50% cell growth inhibition which was expressed in logarithmic form was measured on SK-MEL-2 cell lines of Melanoma; how it was run: as §1
M14 = assay: The concentration of compound required for 50% cell growth inhibition which was expressed in logarithmic form was measured on M14 cell lines of Melanoma; how it was run: as §1
UACC-257 = assay: The concentration of compound required for 50% cell growth inhibition which was expressed in logarithmic form was measured on UACC-257 cell lines of Melanoma; how it was run: as §1
RPMI-8226 = assay: The concentration of compound required for 50% cell growth inhibition which was expressed in logarithmic form was measured on RPMI-8226 cell lines of Leukemia; how it was run: as §1
HCT-15 = assay: The concentration of compound required for 50% cell growth inhibition which was expressed in logarithmic form was measured on HCT-15 cell lines of colon cancer; how it was run: as §1
SW-620 = assay: The concentration of compound required for 50% cell growth inhibition which was expressed in logarithmic form was measured on SW-620 cell lines of colon cancer; how it was run: as §1
CCRF-CEM = assay: The concentration of compound required for 50% cell growth inhibition which was expressed in logarithmic form was measured on CCRF-CEM cell lines of Leukemia; how it was run: as §1
HCC 2998 = assay: The concentration of compound required for 50% cell growth inhibition which was expressed in logarithmic form was measured on HCC2998 cell lines of colon cancer; how it was run: as §1
UACC-62 = assay: The concentration of compound required for 50% cell growth inhibition which was expressed in logarithmic form was measured on UACC-62 cell lines of Melanoma; how it was run: as §1
SK-MEL-28 = assay: The concentration of compound required for 50% cell growth inhibition which was expressed in logarithmic form was measured on SK-MEL-28 cell lines of Melanoma; how it was run: as §1

| SMILES | GI50 (KM12) | GI50 (K562) | GI50 (HCT-116) | GI50 (SK-MEL-5) | GI50 (HL-60) | GI50 (HT-29) | GI50 (MOLT-4) | GI50 (COLO 205) | GI50 (Malme-3M) | GI50 (SK-MEL-2) | GI50 (M14) | GI50 (UACC-257) | GI50 (RPMI-8226) | GI50 (HCT-15) | GI50 (SW-620) | GI50 (CCRF-CEM) | GI50 (HCC 2998) | GI50 (UACC-62) | GI50 (SK-MEL-28) |
| --- | --- | --- | --- | --- | --- | --- | --- | --- | --- | --- | --- | --- | --- | --- | --- | --- | --- | --- | --- |
| CN(CCNc1ccc2ncn3c4ccccc4c(=O)c1c23)CCNc1ccc2ncn3c4ccccc4c(=O)c1c23 | 2.69 µM | 28.2 µM | 2.24 µM | 5.89 µM | > 100 µM | 4.37 µM | 58.9 µM | 22.4 µM | 13.2 µM | 27.5 µM | 4.07 µM | 8.13 µM | 28.2 µM | 27.5 µM | 11.2 µM | 95.5 µM | 25.1 µM | 21.9 µM | 2.82 µM |
| CN(CCCNc1ccc2ncn3c4ccccc4c(=O)c1c23)CCCNc1ccc2ncn3c4ccc(C(C)(C)C)cc4c(=O)c1c23 | 1.55 µM | 0.724 µM | 1.23 µM | 1.7 µM | 4.79 µM | 1.58 µM | 3.09 µM | 1.74 µM | 1.74 µM | 1.58 µM | 2.04 µM | 1.45 µM | 2.88 µM | 1.78 µM | 1.29 µM | 6.92 µM | 1.7 µM | 1.91 µM | 1.82 µM |
| CN(CCCN)CCCNc1ccc2ncn3c4ccccc4c(=O)c1c23 | 1.07 µM | 0.813 µM | 0.661 µM | 1.55 µM | 0.282 µM | 0.631 µM | 0.355 µM | 1.15 µM | 1.62 µM | 1.45 µM | 1.78 µM | 1.78 µM | 1.15 µM | 3.47 µM | 0.631 µM | 0.347 µM | 1.35 µM | 1.62 µM | 1.55 µM |
| CN(CCCNc1ccc2ncn3c4ccccc4c(=O)c1c23)CCCNc1ccc2ncn3c4ccccc4c(=O)c1c23 | 0.295 µM | < 0.01 µM | < 0.01 µM | 12.9 µM | 0.0447 µM | 0.0166 µM | < 0.01 µM | 0.501 µM | 0.776 µM | 13.8 µM | > 100 µM | > 100 µM | 0.145 µM | 0.316 µM | < 0.01 µM | < 0.01 µM | 0.0933 µM | 8.13 µM | > 100 µM |
| CN(CCCNc1ccc2ncn3c4ccccc4c(=O)c1c23)CCCNc1ccc2nnn3c4ccccc4c(=O)c1c23 | 0.0309 µM | 17.8 µM | < 0.01 µM | 17 µM | 10.2 µM | < 0.01 µM | > 100 µM | 0.372 µM | 12 µM | 51.3 µM | > 100 µM | > 100 µM | – | 0.0479 µM | < 0.01 µM | 5.01 µM | – | 38 µM | 44.7 µM |
